Experimental data reported in ChEMBL document CHEMBL1806494, “Synthesis and biological evaluation of potential 5-HT(7) receptor PET radiotracers” (Eur J Med Chem, 2011).
Activity calls are given as the source filed them. The rule behind the calls is not given here.

Assays:
[1] = target: 5-hydroxytryptamine receptor 6 (Homo sapiens) (UniProt P50406); experiment: Binding affinity to recombinant human 5HT6 receptor expressed in CHO cells by competitive binding assay; type: cell-based
How it was run: (§1)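 Cell-based functional assay on human recombinant receptors expressed in CHO cells. Test compound inhibition of the control specific agonist response was measured over a concentration range. Concentration-response curves were built from mean replicate values and fitted with the Hill equation by non-linear regression to give IC50, reported as KB.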

[2] = target: T1, 5-hydroxytryptamine receptor 7 (Homo sapiens, UniProt P34969); experiment: Binding affinity to recombinant human 5HT7 receptor expressed in CHO cells by competitive binding assay; type: cell-based; how it was run: as §1
[3] = target: T2, 5-hydroxytryptamine receptor 1A (Homo sapiens) (UniProt P08908); experiment: Binding affinity to recombinant human 5HT1A receptor expressed in CHO cells by competitive binding assay; type: cell-based; how it was run: as §1
T2 sequence (whole entry): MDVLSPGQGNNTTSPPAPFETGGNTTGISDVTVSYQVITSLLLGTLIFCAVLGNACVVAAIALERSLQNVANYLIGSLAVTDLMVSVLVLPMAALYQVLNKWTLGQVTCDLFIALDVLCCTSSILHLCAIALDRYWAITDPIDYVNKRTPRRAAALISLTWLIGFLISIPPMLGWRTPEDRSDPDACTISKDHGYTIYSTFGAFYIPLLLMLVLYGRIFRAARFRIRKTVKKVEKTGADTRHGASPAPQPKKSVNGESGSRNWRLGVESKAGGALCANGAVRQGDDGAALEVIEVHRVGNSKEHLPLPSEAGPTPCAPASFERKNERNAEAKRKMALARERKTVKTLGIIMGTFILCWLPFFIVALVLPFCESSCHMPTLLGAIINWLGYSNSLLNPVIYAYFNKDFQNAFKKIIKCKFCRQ

[4] = target: 5-hydroxytryptamine receptor 7 (Rattus norvegicus) (UniProt P32305); experiment: Binding affinity to 5HT7 receptor in Sprague-Dawley rat hippocampus at 1 uCi/ml after 20 mins by semi-quantitative autoradiography in presence of 10 to 100 nM of 5HT7 receptor antagonist SB269970; type: tissue-based; settings: tested as the 18F-labelled form
How it was run: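 Coronal rat brain sections (30 µm, cut through hippocampus and cerebellum, stored at -80 °C) brought to ambient temperature, incubated 20 min in Tris phosphate-buffered saline (138 mM NaCl, 2.7 mM KCl, pH 7.6) with 37 kBq/ml [18F]radiotracer, alone or with SB269970 (10 nM, 100 nM or 1 µM). Rinsed 90 s in cold buffer (4 °C), then 90 s in cold water, dried, and exposed to a phosphor imaging plate for 60 min. Hippocampal binding read semi-quantitatively, in triplicate.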

[5] = target: T1, 5-hydroxytryptamine receptor 7; experiment: Binding affinity to 5HT7 receptor

Chain of 5-hydroxytryptamine receptor 6 (Homo sapiens) (P50406 whole entry): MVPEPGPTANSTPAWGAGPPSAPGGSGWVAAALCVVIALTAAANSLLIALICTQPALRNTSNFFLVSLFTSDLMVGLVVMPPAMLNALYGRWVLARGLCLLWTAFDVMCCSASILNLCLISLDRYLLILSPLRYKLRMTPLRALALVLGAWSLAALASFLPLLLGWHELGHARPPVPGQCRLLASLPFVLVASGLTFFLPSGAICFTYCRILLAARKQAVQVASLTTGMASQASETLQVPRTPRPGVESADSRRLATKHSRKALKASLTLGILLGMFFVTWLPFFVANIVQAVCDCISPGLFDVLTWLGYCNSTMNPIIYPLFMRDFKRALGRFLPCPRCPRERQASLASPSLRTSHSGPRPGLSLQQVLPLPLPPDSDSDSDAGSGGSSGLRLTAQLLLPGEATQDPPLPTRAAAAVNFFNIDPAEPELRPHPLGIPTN
T1 sequence (P34969 whole entry): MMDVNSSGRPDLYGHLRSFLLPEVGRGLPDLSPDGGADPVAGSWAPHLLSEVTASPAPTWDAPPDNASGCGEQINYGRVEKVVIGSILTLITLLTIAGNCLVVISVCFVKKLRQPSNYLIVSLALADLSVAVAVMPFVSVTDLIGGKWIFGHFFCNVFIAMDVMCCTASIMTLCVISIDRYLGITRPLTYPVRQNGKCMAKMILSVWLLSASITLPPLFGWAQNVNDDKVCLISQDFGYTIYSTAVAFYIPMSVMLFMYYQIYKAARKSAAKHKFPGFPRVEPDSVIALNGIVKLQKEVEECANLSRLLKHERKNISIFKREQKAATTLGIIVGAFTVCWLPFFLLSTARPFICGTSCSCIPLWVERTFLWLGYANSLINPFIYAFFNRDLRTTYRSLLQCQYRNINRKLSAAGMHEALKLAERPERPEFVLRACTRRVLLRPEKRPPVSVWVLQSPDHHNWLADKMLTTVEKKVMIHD
Chain of 5-hydroxytryptamine receptor 7 (Rattus norvegicus) (P32305 whole entry): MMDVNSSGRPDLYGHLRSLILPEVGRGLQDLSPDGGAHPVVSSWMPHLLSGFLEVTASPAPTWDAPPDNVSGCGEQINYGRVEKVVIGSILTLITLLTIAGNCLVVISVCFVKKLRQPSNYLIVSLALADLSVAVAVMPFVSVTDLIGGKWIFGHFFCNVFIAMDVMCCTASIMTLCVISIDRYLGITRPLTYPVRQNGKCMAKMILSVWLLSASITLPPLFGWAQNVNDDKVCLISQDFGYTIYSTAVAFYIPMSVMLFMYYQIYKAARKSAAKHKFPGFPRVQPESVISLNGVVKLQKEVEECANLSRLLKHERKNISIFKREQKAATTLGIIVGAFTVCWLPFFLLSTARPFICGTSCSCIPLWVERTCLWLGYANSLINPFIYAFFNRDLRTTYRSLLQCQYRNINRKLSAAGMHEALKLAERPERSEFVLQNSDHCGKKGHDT

For `CC1CCN(CC[C@H]2CCCN2S(=O)(=O)c2ccc(F)cc2)CC1`, the Kb [1] was over 10000 nM, the Kb [2] was 14 nM and the Kb [3] was over 10000 nM. For the same compound, the Activity [4] was “inactive”.

With `COc1ccccc1N1CCN(CC[C@H]2CCCN2S(=O)(=O)c2ccccc2F)CC1` the Kb [1] was over 10000 nM, the Kb [2] was 1.6 nM and the Kb [3] was over 10000 nM. For the same compound, the Activity [4] was “Active”.

`COc1ccccc1N1CCN(CC[C@H]2CCCN2S(=O)(=O)c2ccc(F)cc2)CC1` showed a Kb [1] of over 10000 nM, a Kb [2] of 4.8 nM and a Kb [3] of over 10000 nM. The Activity [4] was “Active”.

With `CC1CCN(CC[C@H]2CCCN2S(=O)(=O)c2ccccc2F)CC1` the Kb [1] was over 10000 nM, the Kb [2] was 8.4 nM and the Kb [3] was over 10000 nM. The Activity [4] was “inactive”.

Work on `[11CH3]N1C(=O)C2(CCCCN3CCc4sccc4C3)CCCc3cccc1c32` (configuration not stated) yielded a Ki [5] of 9.7 nM.
